Data reported in PMC2119646 (The Journal of Cell Biology, 1993).

Assays:
angiogenesis in vivo = settings: Table VII; source Fibronectin, others; ref Eijan et al., 1991; cited from earlier work
[1] = test system: Bovine adrenal capillary endothelial cells; experiment: endothelial cell migration in an inverted modified Boyden chamber; type: cell-based
Summary of the method: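 Bovine capillary endothelial cells at passages 10-15 were starved 24 h in DME/0.1% BSA and adhered 1-2 h at 37°C to a gelatinized filter. The chamber was reinverted, with test material in the top well, and incubated 3-4 h at 37°C. Migrated cells were counted in 10 high-power fields, in quadruplicate, with experiments repeated at least twice. Results were expressed as % of positive-control migration after background subtraction and corrected for >10% detachment.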

[2] = test system: neovascularization in the rat cornea; experiment: rat cornea neovascularization assay; type: in vivo; settings: Table I, Hydron pellets with TSP1 protein or fragments at 25-30 nM, without bFGF, vigorous vessel ingrowth from the limbus at 7 d = positive

Substance: G R G D
- Small Peptides Able to Inhibit Angiogenesis In Vivo (angiogenesis in vivo): Able to Inhibit Angiogenesis In Vivo

Substance: SPWD I C*SVTC*GGGVQKRSK [Mal III]
- ED50 for inhibition of migration with pure recombinant bFGF as inducer ([1]; retest of peptide with recombinant bFGF instead of conditioned media): 7 µM

Substance: TGF beta 1: Recombinant TGFβ1 purchased from R & D Sys. [reference compound]
- concentrations that stimulated endothelial cell migration ([1]; TGFβ dose response, Fig. 8): 0.04 to 0.4 pM

Substance: TSP: Human thrombospondin-1 purified from platelet releasate, 450-kD trimer
- Migration of endothelial cells to upper chamber (%), Control, with bFGF ([1]; Table VI, bFGF 10 ng/ml plus TGFβ 0.2 ng/ml or TSP 2.5 µg/ml, no antiserum): < 1%
- ability to block endothelial cell migration stimulated by bFGF ([1]; bFGF 10 ng/ml, Fig. 4 b): complete inhibition
- Positive corneas/number implanted, Alone [2]: 0/5

Substance: bFGF: Recombinant bFGF, inducer and positive control [reference compound]
- Migration of endothelial cells to upper chamber (%), Control ([1]; Table VI, addition alone: TGFβ 1 pg/ml or bFGF 10 ng/ml, no antiserum): 100%
